Screens deposited in PubChem BioAssay by The Scripps Research Institute Molecular Screening Center.
mABHD4 FP = inhibits mouse alpha/beta hydrolase domain 4 | inhibition, % at 8.92 µM | purified mABHD4, FP-Rh probe fluorescence polarization | Q8VD66 | 370,000 tested, 0.54% active;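 active = inhibition exceeding the mean over every tested compound plus 3 SD, cut at about 30% in these data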;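 also: 0% = plate median of compound wells and 100% = S159A mutant with DMSO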
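Assay system: mouse ABHD4 enzyme, wild type / Also added: fluorescent activity-based probe FP-Rh / Doses: single nominal dose of 8.92 µM, 0.89% DMSO final / Timing: 45 min compound pre-incubation plus 60 min probe step, 25 °C / Signal: FP readout, ex 525 nm / em 598 nm / Control set: S159A mutant/DMSO as 100%, compound-well median as 0%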
PRMT1 inh = blocks human protein arginine methyltransferase 1; Q99873; recombinant PRMT1, activity-based probe fluorescence polarization; 370,000 tested, 1.3% active; inhibition, % at 2.79 µM;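 active = inhibition above about 21% made by adding two undisclosed values, limit read from the data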
SIAE inh = blocks human sialic acid acetylesterase | SIAE FP-Rh probe binding, fluorescence polarization | inhibition, % at 9.66 µM | 370,000 tested, 0.69% active | Q9HAT2 | AID 1053197;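 active = inhibition above a cutoff: mean of compounds within the control limits plus 3 SD of those, cut at about 17% in these data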;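 also: 0% = plate median of compound wells and 100% = probe without SIAE protein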
HTRA1 inh = inhibitors of human serine peptidase HTRA1 | Q92743 | recombinant HTRA1, FP-rhodamine activity-based probe, fluorescence polarization | inhibition, % at 5.96 µM | 340,000 tested, 0.5% active | AID 504803; in the data active = inhibition above about 36%;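 also: 0% = enzyme with DMSO and 100% = wells lacking enzyme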
Target sequence (Q92743 whole entry, looked up): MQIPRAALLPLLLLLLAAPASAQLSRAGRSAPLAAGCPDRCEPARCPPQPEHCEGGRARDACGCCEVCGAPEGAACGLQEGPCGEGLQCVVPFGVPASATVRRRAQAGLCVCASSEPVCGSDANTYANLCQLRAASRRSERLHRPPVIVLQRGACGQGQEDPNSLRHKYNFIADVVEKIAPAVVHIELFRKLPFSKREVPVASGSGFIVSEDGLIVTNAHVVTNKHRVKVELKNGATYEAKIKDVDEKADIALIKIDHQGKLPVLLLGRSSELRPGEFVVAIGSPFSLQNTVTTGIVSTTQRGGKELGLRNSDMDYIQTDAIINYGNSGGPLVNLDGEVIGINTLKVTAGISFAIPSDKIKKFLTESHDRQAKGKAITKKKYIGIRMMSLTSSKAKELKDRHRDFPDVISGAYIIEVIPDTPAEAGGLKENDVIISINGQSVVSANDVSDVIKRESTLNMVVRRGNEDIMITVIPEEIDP
TCR CD3 inh = blocks the human TCR-CD3 interaction | inhibition, % at 9.4 µM | 360,000 tested, 0.37% active | TAMRA-labeled TCR probe fluorescence, biochemical; in the data active = inhibition above about 19%;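 also: recombinant mutant TCR 2C K166C tagged with TAMRA read by polarization; 0% = receptor in buffer alone and 100% = receptor with positive control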
rCAG binder = molecules binding r(CAG) RNA repeats; r(CAG) RNA repeat, TO-PRO-1 dye displacement fluorescence; inhibition, % at 3 µM; 370,000 tested, 1.3% active;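 active = inhibition above the plate cutoff, the mean of all test compounds on that plate plus 3 SD, cut at about 35% in these data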;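 also: 0% = DMSO alone and 100% = 100 µM mitoxantrone as full dye displacement; higher means more dye released from RNA so lower well fluorescence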
PRMT1 confirm = confirmation of human PRMT1 inhibitors. shares compounds with PRMT1 inh. recombinant His-PRMT1, activity-based probe fluorescence polarization. inhibition, % at 2.79 µM. 3,300 tested, 42% active. AID 687036;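 active = mean inhibition across replicates above the hit cutoff derived for the earlier primary screen, cut at about 22% in these data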
An asterisk follows results filed as active; . = not tested or not shown. Sampled rows, rich in hits. Any-hit rate of the full collection: about 3.5%.

SMILES | mABHD4 FP | PRMT1 inh | SIAE inh | HTRA1 inh | TCR CD3 inh | rCAG binder | PRMT1 confirm
Cc1ccc(S(=O)(=O)N2OC(c3ccccc3)C[C@H]2CC=C(c2ccccc2)c2ccccc2)cc1 (stereo partly specified) | -4 | -1 | 2 | . | . | . | .
CCOC(=O)c1c(SCCN2CCCC2)n(-c2ccccc2)c(=S)n(-c2ccccc2)c1=O | -2 | 52* | 1 | 3 | -5 | 7 | 40*
CC(C)C[C@H](NC1(C(=O)NC2CCCCC2)CCCCC1)C(=O)NCCc1c[nH]c2ccccc12 | 5 | 1 | 11 | . | . | . | .
Cc1c[nH]c2cccc(-c3cccc4ccccc34)c12 | -24 | 6 | 3 | . | . | 6 | .
CC(=O)OCC1=C(C(=O)O)N2C(=O)C(NC(=O)C(C)Cn3cc(Cl)cn3)C2SC1 (stereo unspecified) | 0 | 19 | 3 | -3 | 8 | 3 | .
O=C(NN=Cc1ccccc1C(=O)O)C(=O)NN=Cc1ccccc1C(=O)O | 2 | 104* | 2 | 6 | 14 | 2 | -1
COc1ccc(-c2nc3cnccn3c2Nc2ccc(C)cc2)cc1 | 14 | 1 | 8 | -5 | -5 | 4 | .
COc1cccc(N(C)C(=O)[C@@H](C2CC2)[C@@H](O)c2ccc3ccccc3c2)c1 | -1 | -1 | 3 | . | . | -1 | .
CCCCOc1ccc(C(=O)N/C(=C/C=C/c2ccccc2)C(=O)NC)cc1 | -6 | 2 | -2 | -30 | -2 | 2 | .
COC(=O)C1CN(Cc2ccccc2)CCS(=O)(=O)N1Cc1ccc(C)cc1 (stereo unspecified) | -7 | 4 | 2 | . | . | 3 | .
COCCCNC(=O)C[C@H]1C[C@@]2(C(=O)OC)C(=C[C@H](C(C)C)O[C@@H]2C2CC2)N(Cc2ccc(Cl)cc2Cl)C1=O | -7 | -5 | -5 | . | . | -1 | .
COc1cccc(N(C(=O)c2ccco2)C(C(=O)NC2CCCC2)c2ccc(N(C)C)cc2)c1 (stereo unspecified) | 4 | 1 | 3 | 1 | 5 | -4 | .
CCOC(=O)[C@]12CCC=C1N(Cc1ccc(Cl)cc1Cl)C(=O)[C@H](CC(=O)NCc1ccc(C)o1)C2 | -10 | 35* | -5 | . | -3 | 11 | -3
Oc1ccc(Cl)cc1C=Nc1ccc2c3c(cccc13)CC2 | 20 | 39* | -1 | 21 | 15 | -16 | 13
COc1cc(/C=C2\SC(=S)N(Nc3ccccc3)C2=O)ccc1O | -215 | 4 | -207 | -185 | -110 | 28 | .
CC(=O)Oc1ccc(N2C(=O)C3C4C=CC(CO)(O4)C3C2=O)cc1 (stereo unspecified) | 0 | 85* | 4 | 3 | -4 | 2 | 79*
Cn1sc2ccccc2c1=O | 13 | 71* | 11 | 2 | -6 | 2 | 77*
O=[N+]([O-])c1ccccc1N/N=C/c1ccccc1 | 4 | -1 | -3 | 2 | 2 | -2 | .
COc1ccccc1/C=C/C=C1\Oc2c(ccc(O)c2CN(C)C)C1=O | 2 | 27* | -7 | 6 | -8 | -155 | 16
O=C1C=CC(=O)N1c1cccc(-c2ccccc2)c1 | -2 | 91* | 8 | 16 | 7 | 1 | 94*
C=CCOc1ccc(CNn2cn[nH]c2=S)cc1OC | 4 | -2 | 9 | -1 | -6 | 3 | .
CCn1c(=O)[nH]n(C/C(C)=C\c2c[n+](Cc3ccc4c(c3)OCO4)c(N)[nH]2)c1=O | -3 | 0 | -1 | . | . | . | .
Cc1ccc(-n2c(O)c(/C=C3/C(c4ccccc4)=Nc4ccccc43)c(=O)[nH]c2=O)cc1 | -43 | 4 | -21 | -16 | -13 | 3 | .
O=C(O)c1ccc(/C=C2\SC(=S)N(NC(=O)c3ccccc3[N+](=O)[O-])C2=O)cc1 | 13 | 29* | -8 | -2 | 4 | 5 | 1
COC(=O)[C@]12C[C@H](CC(=O)N3CCN(C(=O)c4ccco4)CC3)C(=O)N(Cc3cccc4ccccc34)C1=C[C@H](COCc1ccccc1)O[C@@H]2C | -3 | 4 | 2 | . | . | 13 | .
O=C(Cn1sc2ccccc2c1=O)Nc1ccc(Cl)cc1 | 11 | 90* | 5 | -12 | -5 | 5 | 90*
COc1ccc(C2=NS(=O)(=O)N(C)C(C(=O)Nc3ccc(F)cc3F)=C2)cc1 | -5 | 85* | 3 | -15 | 0 | 6 | 5
CC(C)Sc1nc(SCC(=O)NCc2ccco2)c2c3c(sc2n1)COC(C)(C)C3 | -22 | 31* | -14 | -24 | 1 | 14 | 10
Nc1cccnc1Sc1cccc(Cl)c1 | 8 | 31* | 0 | 3 | 4 | -1 | 4
